Laboratory results as given in ChEMBL document CHEMBL3853331, “Preparation, Antiepileptic Activity, and Cardiovascular Safety of Dihydropyrazoles as Brain-Penetrant T-Type Calcium Channel Blockers” (J Med Chem, 2016).
Converted amounts (≈) assume the structure as drawn.

Assays:
[1] = biological target: Voltage-dependent T-type calcium channel subunit alpha-1H (Homo sapiens, UniProt O95180); assay: Inhibition of recombinant T-type calcium channel Cav3.2 (unknown origin) expressed in HEK293 cells assessed as inhibition of CaCl2-induced calcium influx preincubated for 3 mins prior CaCl2 addition by Fluo-4-AM dye-based FLIPR assay; type: cell-based
Method in brief: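 HEK293 cells stably expressing Cav3.2, plated overnight at 37°C, loaded 1 h at 37°C with 3 µM Fluo-4-AM in HBSS/Hepes pH 7.4, then washed. Compound in TEAC buffer (100 mM tetraethylammonium chloride, pH 7.2), 3-fold series from 10 µM to 0.05 nM, 3 min before CaCl2 to a final 10 mM. IC50 fitted sigmoidally to the fluorescence AUC against vehicle signal; mean of at least two independent experiments.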

[2] = biological target: Voltage-dependent L-type calcium channel subunit alpha-1C (Homo sapiens, UniProt Q13936); assay: Inhibition of recombinant […] calcium channel Cav1.2 (unknown origin) expressed in HEK293 cells assessed as inhibition of Kcl-induced calcium influx preincubated for 3 mins prior CaCl2 addition by Fluo-4-AM dye-based FLIPR assay; type: cell-based
Method in brief: (§1)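 HEK293 cells stably expressing the channel, seeded overnight and loaded 1 h at 37°C with 3 µM Fluo-4-AM. Compounds given as a 3-fold dilution series from 10 µM to 0.05 nM and incubated 3 min. For T-type channels, dilutions in TEAC buffer and stimulation with 10 mM final CaCl2. For Cav1.2, dilutions in assay buffer and stimulation with 20 mM final KCl. IC50 from area under the fluorescence trace against vehicle; mean of at least two experiments.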

[3] = Aqueous solubility of the compound at pH 4 by UV-HPLC method; type: physicochemical
Method in brief: (§2)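 Compound dispensed from a 10 mM DMSO stock and the solvent evaporated. Residue stirred 24 h at room temperature in buffer: citrate (55 mM) pH 4.0 or phosphate (67 mM) pH 7.0. Mixture filtered by centrifugation. Filtrate concentration measured by HPLC-UV against calibration solutions.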

[4] = Aqueous solubility of the compound at pH 7 by UV-HPLC method; type: physicochemical; method in brief: as §2
MDR1 [5] = assay: Efflux ratio of permeability in MDCK cells expressing MDR1 (unknown origin); type: ADME, cell-based, Canis lupus familiaris; details: dog
Method in brief: (§3)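 MDR1-transfected MDCK cell monolayers. Compound tested at 1 µM. Apparent permeability measured in both directions, apical to basolateral and basolateral to apical. Efflux ratio taken from the two directional permeabilities.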

MDR1 [6] = assay: Apparent permeability across apical to basolateral side in MDCK cells expressing MDR1 (unknown origin) at 1 uM; type: ADME, cell-based, Canis lupus familiaris; details: dog; method in brief: as §3
MDR1 [7] = assay: Apparent permeability across basolateral to apical side in MDCK cells expressing MDR1 (unknown origin) at 1 uM; type: ADME, cell-based, Canis lupus familiaris; details: dog; method in brief: as §3
[8] = biological target: Voltage-gated inwardly rectifying potassium channel KCNH2 (Homo sapiens, UniProt Q12809); assay: Inhibition of human ERG expressed in CHO cells assessed as potassium tail current measured at -40 mV holding potential after 3 mins by QPatch clamp assay; type: cell-based
Method in brief: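 CHO cells stably expressing hERG, automated QPatch recording. 500-ms depolarization to +20 mV from a holding potential of -80 mV. K+ tail current measured at -40 mV. Effect read 3 min after application.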

[9] = biological target: Voltage-dependent T-type calcium channel subunit alpha-1G (Homo sapiens, UniProt O43497); assay: Inhibition of T-type calcium channel Cav3.1 (unknown origin) expressed in HEK293 cells assessed as calcium influx by Fluo-4-AM dye-based FLIPR assay; type: cell-based; method in brief: as §1
[10] = biological target: Voltage-dependent T-type calcium channel subunit alpha-1I (Homo sapiens, UniProt Q9P0X4); assay: Inhibition of T-type calcium channel Cav3.3 (unknown origin) expressed in HEK293 cells assessed as calcium influx by Fluo-4-AM dye-based FLIPR assay; type: cell-based; method in brief: as §1

Sequence of Voltage-dependent L-type calcium channel subunit alpha-1C (Q13936 whole entry): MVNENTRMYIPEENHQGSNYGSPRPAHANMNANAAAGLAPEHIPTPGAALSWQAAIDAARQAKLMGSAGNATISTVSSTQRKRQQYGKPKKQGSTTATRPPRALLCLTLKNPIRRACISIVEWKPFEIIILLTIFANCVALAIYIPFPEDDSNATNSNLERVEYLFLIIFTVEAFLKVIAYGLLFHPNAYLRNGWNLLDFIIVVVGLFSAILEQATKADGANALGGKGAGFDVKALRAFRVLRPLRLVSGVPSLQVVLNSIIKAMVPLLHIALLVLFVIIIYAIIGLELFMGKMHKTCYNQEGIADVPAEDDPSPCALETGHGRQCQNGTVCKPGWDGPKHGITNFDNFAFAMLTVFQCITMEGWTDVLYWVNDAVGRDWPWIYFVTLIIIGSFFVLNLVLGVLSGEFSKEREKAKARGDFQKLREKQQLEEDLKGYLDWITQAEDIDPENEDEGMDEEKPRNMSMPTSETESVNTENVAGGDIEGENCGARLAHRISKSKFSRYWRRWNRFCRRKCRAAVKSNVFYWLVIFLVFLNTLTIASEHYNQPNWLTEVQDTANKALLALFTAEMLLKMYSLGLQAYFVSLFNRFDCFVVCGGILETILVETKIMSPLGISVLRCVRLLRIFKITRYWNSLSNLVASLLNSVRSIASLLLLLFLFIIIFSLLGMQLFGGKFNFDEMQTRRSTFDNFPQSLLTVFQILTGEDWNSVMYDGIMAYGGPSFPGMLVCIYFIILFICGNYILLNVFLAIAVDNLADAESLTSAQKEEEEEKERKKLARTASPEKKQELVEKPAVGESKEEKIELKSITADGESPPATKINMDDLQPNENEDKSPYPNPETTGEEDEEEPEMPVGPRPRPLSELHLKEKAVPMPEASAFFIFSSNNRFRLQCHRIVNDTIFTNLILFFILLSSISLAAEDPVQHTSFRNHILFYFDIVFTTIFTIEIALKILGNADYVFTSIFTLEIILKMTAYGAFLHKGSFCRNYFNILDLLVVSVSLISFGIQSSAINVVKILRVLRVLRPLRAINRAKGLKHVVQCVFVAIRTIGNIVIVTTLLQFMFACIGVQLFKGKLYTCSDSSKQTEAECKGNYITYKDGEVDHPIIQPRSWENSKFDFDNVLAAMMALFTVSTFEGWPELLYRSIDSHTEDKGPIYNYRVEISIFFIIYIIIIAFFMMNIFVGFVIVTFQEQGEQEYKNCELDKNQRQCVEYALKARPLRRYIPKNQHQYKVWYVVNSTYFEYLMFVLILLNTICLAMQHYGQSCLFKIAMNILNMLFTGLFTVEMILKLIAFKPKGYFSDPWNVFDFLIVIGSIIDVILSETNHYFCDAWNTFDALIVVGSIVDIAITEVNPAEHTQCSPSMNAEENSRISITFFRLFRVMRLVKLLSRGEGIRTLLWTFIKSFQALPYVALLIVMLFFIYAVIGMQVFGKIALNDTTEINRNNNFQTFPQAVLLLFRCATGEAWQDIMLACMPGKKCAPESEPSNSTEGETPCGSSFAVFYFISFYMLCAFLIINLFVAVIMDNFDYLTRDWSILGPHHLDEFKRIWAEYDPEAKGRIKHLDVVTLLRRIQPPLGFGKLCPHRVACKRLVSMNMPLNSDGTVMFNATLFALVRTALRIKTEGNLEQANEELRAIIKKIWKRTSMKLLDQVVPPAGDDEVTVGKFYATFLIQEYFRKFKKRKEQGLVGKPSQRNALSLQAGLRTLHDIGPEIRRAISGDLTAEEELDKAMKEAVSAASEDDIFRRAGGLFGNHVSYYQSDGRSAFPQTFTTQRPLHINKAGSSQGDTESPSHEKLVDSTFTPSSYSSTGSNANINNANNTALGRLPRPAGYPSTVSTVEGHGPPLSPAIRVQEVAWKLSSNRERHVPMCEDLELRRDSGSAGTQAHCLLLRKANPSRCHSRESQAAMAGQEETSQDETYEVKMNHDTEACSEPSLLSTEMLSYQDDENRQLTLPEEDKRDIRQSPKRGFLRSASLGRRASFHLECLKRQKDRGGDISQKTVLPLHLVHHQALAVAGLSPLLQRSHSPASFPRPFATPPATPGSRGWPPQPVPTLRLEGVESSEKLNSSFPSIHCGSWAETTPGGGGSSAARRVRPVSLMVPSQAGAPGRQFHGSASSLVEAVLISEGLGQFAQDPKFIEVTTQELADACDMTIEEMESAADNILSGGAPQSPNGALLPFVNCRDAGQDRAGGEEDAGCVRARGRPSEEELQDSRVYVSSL
Sequence of Voltage-dependent T-type calcium channel subunit alpha-1H (O95180 whole entry): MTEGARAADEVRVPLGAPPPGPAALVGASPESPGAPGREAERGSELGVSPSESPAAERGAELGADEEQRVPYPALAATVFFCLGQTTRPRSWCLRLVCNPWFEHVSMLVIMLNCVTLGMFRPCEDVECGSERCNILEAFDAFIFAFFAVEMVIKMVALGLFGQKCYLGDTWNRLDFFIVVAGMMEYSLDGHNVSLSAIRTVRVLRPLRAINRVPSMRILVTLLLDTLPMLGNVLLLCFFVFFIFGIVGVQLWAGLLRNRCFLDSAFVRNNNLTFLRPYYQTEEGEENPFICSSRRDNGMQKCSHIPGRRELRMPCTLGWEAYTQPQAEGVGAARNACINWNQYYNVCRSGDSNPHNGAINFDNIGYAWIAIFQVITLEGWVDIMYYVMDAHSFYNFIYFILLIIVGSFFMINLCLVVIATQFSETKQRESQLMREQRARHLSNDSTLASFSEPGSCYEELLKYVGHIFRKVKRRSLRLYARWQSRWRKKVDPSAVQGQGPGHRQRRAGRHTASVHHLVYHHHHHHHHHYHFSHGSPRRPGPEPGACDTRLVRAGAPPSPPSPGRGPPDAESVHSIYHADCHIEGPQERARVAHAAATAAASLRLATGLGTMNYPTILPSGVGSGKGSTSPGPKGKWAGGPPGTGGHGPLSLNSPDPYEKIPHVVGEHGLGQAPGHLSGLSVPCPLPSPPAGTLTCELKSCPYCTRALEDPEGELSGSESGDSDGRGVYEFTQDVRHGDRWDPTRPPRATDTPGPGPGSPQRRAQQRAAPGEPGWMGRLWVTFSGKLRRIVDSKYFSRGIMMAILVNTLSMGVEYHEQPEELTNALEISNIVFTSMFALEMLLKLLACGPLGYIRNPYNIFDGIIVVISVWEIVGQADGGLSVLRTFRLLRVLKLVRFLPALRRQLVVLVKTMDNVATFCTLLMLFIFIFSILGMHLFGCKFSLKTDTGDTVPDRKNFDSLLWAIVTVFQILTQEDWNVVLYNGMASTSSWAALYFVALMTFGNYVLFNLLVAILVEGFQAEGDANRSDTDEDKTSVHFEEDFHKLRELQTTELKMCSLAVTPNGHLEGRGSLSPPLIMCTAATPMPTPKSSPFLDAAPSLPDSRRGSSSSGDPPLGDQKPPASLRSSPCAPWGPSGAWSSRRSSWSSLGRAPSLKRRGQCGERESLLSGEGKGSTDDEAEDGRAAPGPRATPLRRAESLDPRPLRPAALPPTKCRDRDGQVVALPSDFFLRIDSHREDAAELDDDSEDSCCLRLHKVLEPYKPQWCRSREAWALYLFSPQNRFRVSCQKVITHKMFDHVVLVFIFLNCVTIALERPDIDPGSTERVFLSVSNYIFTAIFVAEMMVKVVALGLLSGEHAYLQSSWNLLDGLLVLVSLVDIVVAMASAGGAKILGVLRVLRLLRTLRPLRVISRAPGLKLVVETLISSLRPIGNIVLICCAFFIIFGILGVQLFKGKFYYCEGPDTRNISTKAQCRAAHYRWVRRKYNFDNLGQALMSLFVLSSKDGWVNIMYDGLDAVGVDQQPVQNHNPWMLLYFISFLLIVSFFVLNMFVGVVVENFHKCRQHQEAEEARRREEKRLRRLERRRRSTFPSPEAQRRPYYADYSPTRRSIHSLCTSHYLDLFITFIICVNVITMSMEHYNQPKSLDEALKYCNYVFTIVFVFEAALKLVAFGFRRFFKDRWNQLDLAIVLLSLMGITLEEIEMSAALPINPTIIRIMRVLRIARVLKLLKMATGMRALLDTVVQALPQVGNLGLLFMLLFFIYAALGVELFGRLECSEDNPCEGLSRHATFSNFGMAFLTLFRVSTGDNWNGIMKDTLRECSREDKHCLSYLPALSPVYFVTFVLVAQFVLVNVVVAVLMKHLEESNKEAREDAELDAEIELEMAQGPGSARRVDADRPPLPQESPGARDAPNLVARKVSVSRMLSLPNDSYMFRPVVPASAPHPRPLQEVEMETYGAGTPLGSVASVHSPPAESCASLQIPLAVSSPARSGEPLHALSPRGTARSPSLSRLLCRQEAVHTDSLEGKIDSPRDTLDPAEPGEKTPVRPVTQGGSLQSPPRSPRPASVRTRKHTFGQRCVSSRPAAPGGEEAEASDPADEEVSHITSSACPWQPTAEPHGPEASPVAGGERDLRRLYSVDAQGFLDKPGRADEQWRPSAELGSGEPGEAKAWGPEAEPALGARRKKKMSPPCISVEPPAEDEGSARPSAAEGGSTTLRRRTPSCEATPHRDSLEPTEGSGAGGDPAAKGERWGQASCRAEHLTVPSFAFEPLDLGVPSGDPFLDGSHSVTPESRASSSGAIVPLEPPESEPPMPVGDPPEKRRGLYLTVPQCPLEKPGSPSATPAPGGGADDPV

## CN(C)CCOc1ccc(C2(CCO)CC(c3ccccc3)=NN2C(=O)Nc2ccc(F)cc2)cc1 (stereo not given)
[1]
  IC50: > 5.3 µM
[2]
  IC50: > 10 µM

## Cc1ccc(C2(CCO)CC(c3ccncc3)=NN2C(=O)Nc2ccc(F)cc2)cc1 (stereo not given)
[3]
  solubility: 193 µg/mL (≈ 461 µM)
[1]
  IC50: 0.33 µM
[4]
  solubility: 35 µg/mL (≈ 83.6 µM)
[2]
  IC50: 8.6 µM

## O=C(Nc1ccccc1F)N1N=C(c2ccc(Br)cc2)CC1c1ccc(F)cc1 (stereo not given)
[3]
  solubility: < 1 µg/mL
[1]
  IC50: > 10 µM
[4]
  solubility: < 1 µg/mL
[2]
  IC50: > 10 µM

## O=C(Nc1ccc(F)cc1)N1N=C(c2ccc(Br)cc2)CC1c1ccc(F)cc1 (stereo not given)
[3]
  solubility: < 1 µg/mL
[1]
  IC50: 0.016 µM
[2]
  IC50: > 10 µM

## O=C(Nc1ccc(F)cc1)N1N=C(c2ccccc2)CC1(CCO)c1ccccc1 (stereo not given)
[1]
  IC50: 0.12 µM
[2]
  IC50: 1.94 µM

## Cc1ccc(C2(CCN(C)C)CC(c3ccccc3)=NN2C(=O)Nc2ccc(F)cc2)cc1 (stereo not given)
[3]
  solubility: 42 µg/mL (≈ 94.5 µM)
[1]
  IC50: 0.24 µM
[4]
  solubility: 30 µg/mL (≈ 67.5 µM)
[2]
  IC50: 2.2 µM

## O=C(Nc1ccncc1)N1N=C(c2ccccc2)CC1c1ccc(F)cc1 (stereo not given)
[1]
  IC50: 0.202 µM
[2]
  IC50: 3.09 µM

## COc1ccc(C2=NN(C(=O)Nc3ccc(Cl)cc3)[C@](CCO)(c3cccnc3)C2)cc1
[3]
  solubility: 27 µg/mL (≈ 59.9 µM)
MDR1 [5]
  efflux ratio: 17
[1]
  IC50: 0.055 µM
MDR1 [6]
  Papp A→B at 1 µM: 5.3 ×10⁻⁶ cm/s
MDR1 [7]
  Papp B→A at 1 µM: 90 ×10⁻⁶ cm/s
[4]
  solubility: 14 µg/mL (≈ 31 µM)
[2]
  IC50: 5.7 µM

## Cc1ccc(C2(CCN3CCOCC3)CC(c3ccccc3)=NN2C(=O)Nc2ccc(F)cc2)cc1 (stereo not given)
[3]
  solubility: 371 µg/mL (≈ 762 µM)
[1]
  IC50: 0.43 µM
[4]
  solubility: 1 µg/mL (≈ 2.06 µM)
[2]
  IC50: 5.9 µM

## COc1ccc(C2(CCO)CC(c3cccnc3)=NN2C(=O)Nc2ccc(Br)cc2)cc1 (stereo not given)
[1]
  IC50: 0.14 µM
[2]
  IC50: > 10 µM

## CC(C)NC(=O)N1N=C(c2ccc(Br)cc2)CC1c1ccc(F)cc1 (stereo not given)
[1]
  IC50: 0.382 µM
[2]
  IC50: 2.36 µM

## O=C(Nc1ccc(F)cc1)N1N=C(c2ccccc2)CC1(CO)c1ccc(F)cc1 (stereo not given)
[1]
  IC50: 0.07 µM
[4]
  solubility: 2 µg/mL (≈ 4.91 µM)
[2]
  IC50: 2.65 µM

## O=C(NCCc1ccccc1)N1N=C(c2ccc(Br)cc2)CC1c1ccc(F)cc1 (stereo not given)
[1]
  IC50: 0.42 µM
[2]
  IC50: 1.88 µM

## CS(=O)(=O)c1ccc(C2CC(c3ccncc3)=NN2C(=O)Nc2ccc(F)cc2)cc1 (stereo not given)
[1]
  IC50: 0.41 µM
[2]
  IC50: > 10 µM

## O=C(c1ccccc1)N1N=C(c2ccc(Br)cc2)CC1c1ccc(F)cc1 (stereo not given)
[1]
  IC50: 5.39 µM
[2]
  IC50: > 10 µM

## O=C(Nc1ccc(F)cc1)N1N=C(c2cc[n+]([O-])cc2)CC1c1ccc(F)cc1 (stereo not given)
[1]
  IC50: 0.11 µM
[2]
  IC50: > 10 µM

## O=C(Nc1ccccn1)N1N=C(c2ccc(Br)cc2)CC1c1ccc(F)cc1 (stereo not given)
[1]
  IC50: 0.393 µM
[2]
  IC50: 2.18 µM

## COc1ccc([C@]2(CCO)CC(c3cccnc3)=NN2C(=O)Nc2ccc(Br)cc2)cc1
[1]
  IC50: 0.033 µM
[2]
  IC50: 4.8 µM

## O=C(Nc1ccc(F)cc1)N1N=C(c2ccncc2)C[C@H]1c1ccc(F)cc1
[1]
  IC50: 0.021 µM
[2]
  IC50: 5.4 µM

## COCC1(c2ccc(C)cc2)CC(c2ccccc2)=NN1C(=O)Nc1ccc(F)cc1 (stereo not given)
[1]
  IC50: 0.35 µM
[2]
  IC50: > 10 µM

## CS(=O)(=O)c1ccc(C2CC(c3ccccc3)=NN2C(=O)Nc2ccc(F)cc2)cc1 (stereo not given)
[3]
  solubility: < 1 µg/mL
[1]
  IC50: 0.04 µM
[4]
  solubility: < 1 µg/mL
[2]
  IC50: > 10 µM

## CC1=NN(C(=O)Nc2ccc(F)cc2)C(c2ccc(F)cc2)C1 (stereo not given)
[1]
  IC50: 0.9 µM
[2]
  IC50: > 10 µM

## O=C(Nc1ccccc1)N1N=C(c2ccc(Br)cc2)CC1c1ccc(F)cc1 (stereo not given)
[1]
  IC50: 0.068 µM
[2]
  IC50: > 10 µM
[8]
  IC50: > 10 µM

## Cc1ccc(C2(CCN3CCN(C)CC3)CC(c3ccccc3)=NN2C(=O)Nc2ccc(F)cc2)cc1 (stereo not given)
[3]
  solubility: 477 µg/mL (≈ 955 µM)
[1]
  IC50: 0.69 µM
[4]
  solubility: 158 µg/mL (≈ 316 µM)
[2]
  IC50: 3.6 µM

## O=C(Nc1ccc(F)cc1)N1N=C(c2ccccc2)CC1c1ccc(F)cc1 (stereo not given)
[3]
  solubility: < 1 µg/mL
[1]
  IC50: 0.025 µM
[4]
  solubility: < 1 µg/mL
[2]
  IC50: > 10 µM

## CC(C)c1ccc(CC(=O)N[C@H](C)c2ccc(OCC(F)(F)F)cn2)cc1 [SUVECALTAMIDE]
[9]
  IC50: 0.0012 µM
[1]
  IC50: 0.0082 µM
[10]
  IC50: 0.0015 µM

## Fc1ccc(NC(=S)N2N=C(c3ccc(Br)cc3)CC2c2ccc(F)cc2)cc1 (stereo not given)
[1]
  IC50: 0.281 µM
[2]
  IC50: > 10 µM

## COc1ccc([C@@]2(CCO)CC(c3cccnc3)=NN2C(=O)Nc2ccc(Br)cc2)cc1
[1]
  IC50: > 10 µM

## O=C(Nc1cccc(F)c1)N1N=C(c2ccc(Br)cc2)CC1c1ccc(F)cc1 (stereo not given)
[1]
  IC50: 0.046 µM
[2]
  IC50: > 10 µM
[8]
  IC50: > 10 µM

## COc1ccc(NC(=O)N2N=C(c3ccc(Br)cc3)CC2c2ccc(F)cc2)cc1 (stereo not given)
[3]
  solubility: < 1 µg/mL
[1]
  IC50: 0.447 µM
[4]
  solubility: < 1 µg/mL
[2]
  IC50: > 10 µM

## COCCOc1ccc(C2(CCO)CC(c3ccccc3)=NN2C(=O)Nc2ccc(F)cc2)cc1 (stereo not given)
[3]
  solubility: 8 µg/mL (≈ 16.8 µM)
[1]
  IC50: 0.06 µM
[4]
  solubility: 8 µg/mL (≈ 16.8 µM)
[2]
  IC50: 6.3 µM

## O=C(NC1CCCCC1)N1N=C(c2ccc(Br)cc2)CC1c1ccc(F)cc1 (stereo not given)
[1]
  IC50: 0.316 µM
[2]
  IC50: 1.34 µM

## CCc1ccc(NC(=O)N2N=C(c3ccc(Br)cc3)CC2c2ccc(F)cc2)cc1 (stereo not given)
[1]
  IC50: 0.613 µM
[2]
  IC50: > 10 µM

## CC(C)(C)NC(=O)CN1CCC(CNC(=O)c2cc(F)cc(Cl)c2)CC1 [ULIXACALTAMIDE]
[9]
  IC50: 0.037 µM
[1]
  IC50: 0.073 µM
[10]
  IC50: 0.086 µM

## O=C(Nc1ccc(F)cc1)N1N=C(c2ccncc2)C[C@@H]1c1ccc(F)cc1
[1]
  IC50: 0.32 µM
[2]
  IC50: 7.8 µM

## CC1CC(c2ccccc2)=NN1C(=O)Nc1ccc(F)cc1 (stereo not given)
[1]
  IC50: 0.41 µM
[2]
  IC50: 3.9 µM

## CS(=O)(=O)c1ccc(C2(CCO)CC(c3ccccc3)=NN2C(=O)Nc2ccc(F)cc2)cc1 (stereo not given)
MDR1 [5]
  efflux ratio: 104
[1]
  IC50: 0.42 µM
MDR1 [6]
  Papp A→B at 1 µM: 0.6 ×10⁻⁶ cm/s
MDR1 [7]
  Papp B→A at 1 µM: 62 ×10⁻⁶ cm/s
[2]
  IC50: > 10 µM
